Tests used:
[1] = Ratio of IC50(RKALR) vs IC50(RLAR)
[2] = target: Aldo-keto reductase family 1 member B1 (Rattus norvegicus) (UniProt P07943); test: Compound was evaluated for irreversible inhibition of Rat Lens Aldose reductase (RLAR) at 10e-4 M
How it was run: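 Each purified reductase was desalted into 0.1 M phosphate (pH 7.4) to remove glycerol and 2-mercaptoethanol. Enzyme (ca. 0.3 unit/mL) was exposed to inhibitor or buffer alone for 15 min at room temperature. A 400 µL aliquot was then desalted into pH 7.0 phosphate with 10 mM 2-mercaptoethanol, and BSA was added. The eluate was kept on ice, and residual activity was read from NADPH loss at 340 nm with DL-glyceraldehyde. Runs were at least triplicate and averaged.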

[3] = target: Aldo-keto reductase family 1 member B1 (Rattus norvegicus, UniProt P07943); test: Compound was evaluated for the inhibition of Rat Lens Aldose reductase (RLAR)
How it was run: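 Purified rat lens aldose reductase and rat kidney aldehyde reductase, each homogeneous on SDS-PAGE. The 1.0 mL assay held equal enzyme units in 0.10 M Na,K phosphate (pH 6.2), 0.3 mM NADPH, 10 mM DL-glyceraldehyde and inhibitor. The NADPH decrease at 340 nm was followed over 4 min, with no-substrate absorbance controls. IC50 is given as mean ± SD.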

[4] = tested on: Aldehyde reductase AKR1A1 (Rattus norvegicus); test: Compound was evaluated for irreversible inhibition of Rat kidney Aldehyde reductase (RKALR) at 10e-4 M
[5] = target: Aldo-keto reductase family 1 member B1 (Rattus norvegicus) (UniProt P07943); test: Protection by the compound of irreversible inhibition of Rat Lens Aldose reductase by [5-(2-Iodo-acetyl)-1,3-dioxo-1H,3H-benzo[de]isoquinolin-2-yl]-acetic acid(0.01 mM) at 1 mM concentration; assay type: functional
How it was run: (§1)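 Rat lens aldose reductase was desalted into 0.1 M phosphate (pH 7.4). The enzyme was preincubated 5 min with the reversible inhibitor, then the iodoacetamide label was added for a further 5 min. Unreacted reagent was removed by desalting into buffer with 10 mM 2-mercaptoethanol, BSA was added, and residual activity was read by NADPH loss at 340 nm. Runs were at least triplicate and averaged.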

[6] = target: Aldo-keto reductase family 1 member B1 (Rattus norvegicus) (UniProt P07943); test: Protection by the compound of irreversible inhibition of Rat Lens Aldose reductase by [5-(2-Iodo-acetyl)-1,3-dioxo-1H,3H-benzo[de]isoquinolin-2-yl]-acetic acid(0.1 mM) at 0.1 mM concentration; assay type: functional; how it was run: as §1
[7] = target: Aldo-keto reductase family 1 member B1 (Rattus norvegicus) (UniProt P07943); test: Protection by the compound of irreversible inhibition of Rat Lens Aldose reductase by [5-(2-Iodo-acetyl)-1,3-dioxo-1H,3H-benzo[de]isoquinolin-2-yl]-acetic acid(0.1 mM) at 1 mM concentration; assay type: functional; how it was run: as §1
[8] = target: Aldo-keto reductase family 1 member B1 (Rattus norvegicus) (UniProt P07943); test: Protection by the compound of irreversible inhibition of Rat Lens Aldose reductase by [5-(2-Iodo-acetyl)-1,3-dioxo-1H,3H-benzo[de]isoquinolin-2-yl]-acetic acid(0.1 mM) at 0.01 mM concentration; assay type: functional; how it was run: as §1
[9] = target: Aldo-keto reductase family 1 member B1 (Rattus norvegicus) (UniProt P07943); test: Protection by the compound of irreversible inhibition of Rat Lens Aldose reductase by [5-(2-Iodo-acetyl)-1,3-dioxo-1H,3H-benzo[de]isoquinolin-2-yl]-acetic acid(0.01 mM) at 0.1 mM concentration; assay type: functional; how it was run: as §1
[10] = target: Aldo-keto reductase family 1 member B1 (Rattus norvegicus) (UniProt P07943); test: Protection by the compound of irreversible inhibition of Rat Lens Aldose reductase by [5-(2-Iodo-acetyl)-1,3-dioxo-1H,3H-benzo[de]isoquinolin-2-yl]-acetic acid(0.01 mM) at 0.01 mM concentration; assay type: functional; how it was run: as §1

O=C(O)CN1C(=O)c2cccc3cc(NC(=O)CBr)cc(c23)C1=O
Ratio [1]: 13 Ratio | inhibition [2]: 46% | IC50 [3]: 0.6 µM

O=C(O)CN1C(=O)c2cccc3cc(C(=O)CI)cc(c23)C1=O
inhibition [2]: 89%

O=C(O)CN1C(=O)c2cccc3cc(N=C=S)cc(c23)C1=O
inhibition [4]: 0%

CC(=O)Nc1cc2c3c(cccc3c1)C(=O)N(CC(=O)O)C2=O
Protection [5]: 100% | Protection [6]: 19% | Protection [7]: 39% | Protection [8]: 17% | Protection [9]: 43% | Protection [10]: 11% | Ratio [1]: 10 | IC50 [3]: 0.64 µM

— ChEMBL document CHEMBL1125410, “Selective irreversible inhibitors of aldose reductase” (J Med Chem, 1992)
